Measured values taken from ChEMBL document CHEMBL3108759, “Scaffold ranking and positional scanning utilized in the discovery of nAChR-selective compounds suitable for optimization studies” (J Med Chem, 2013).

Legend:
[1] = target: T1, Neuronal acetylcholine receptor; alpha4/beta2 (Rattus norvegicus, UniProt P09483+P12390); test: Antagonist activity at rat alpha4beta2 nAChR transfected in HEK293 cells after 10 mins by fluorescence assay in presence of nicotine; assay type: cell-based
Method in brief: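 Transfected HEK cells were seeded at 4000/well the day before and loaded with blue membrane-potential dye in HBSS/20 mM HEPES pH 7.4 at 37 °C for 20 min. […] Fluorescence (ex 530, em 550–580) was recorded every 3 s for 120 s on a FlexStation.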

[2] = target: T1, Neuronal acetylcholine receptor; alpha4/beta2; test: Displacement of [3H]epibatidine from rat alpha4beta2 nAChR transfected in HEK293 cells after 2 hrs by beta-plate counting analysis; assay type: cell-based
Method in brief: (§1)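 Cell lines KXα3β4R2 and KXα4β2R2 (rat receptors) were used. Membranes were prepared by homogenizing cells in 50 mM Tris pH 7.4 and centrifuging twice at 20000g. They were incubated 2 h at room temperature with 0.3 nM [3H]epibatidine plus test sample, then filtered on PEI-soaked glass fiber and counted. Nonspecific binding was defined by 1 µM AT-1001 or 0.1 µM epibatidine. Ki was obtained by Cheng–Prusoff; runs were in triplicate, at least twice.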

[3] = target: Neuronal acetylcholine receptor; alpha3/beta4 (Rattus norvegicus, UniProt P04757+P12392); test: Displacement of [3H]epibatidine from rat alpha3beta4 nAChR transfected in HEK293 cells after 2 hrs by beta-plate counting analysis; assay type: cell-based; method in brief: as §1
Neuronal acetylcholine receptor; alpha3/beta4, sequence (P04757 whole entry): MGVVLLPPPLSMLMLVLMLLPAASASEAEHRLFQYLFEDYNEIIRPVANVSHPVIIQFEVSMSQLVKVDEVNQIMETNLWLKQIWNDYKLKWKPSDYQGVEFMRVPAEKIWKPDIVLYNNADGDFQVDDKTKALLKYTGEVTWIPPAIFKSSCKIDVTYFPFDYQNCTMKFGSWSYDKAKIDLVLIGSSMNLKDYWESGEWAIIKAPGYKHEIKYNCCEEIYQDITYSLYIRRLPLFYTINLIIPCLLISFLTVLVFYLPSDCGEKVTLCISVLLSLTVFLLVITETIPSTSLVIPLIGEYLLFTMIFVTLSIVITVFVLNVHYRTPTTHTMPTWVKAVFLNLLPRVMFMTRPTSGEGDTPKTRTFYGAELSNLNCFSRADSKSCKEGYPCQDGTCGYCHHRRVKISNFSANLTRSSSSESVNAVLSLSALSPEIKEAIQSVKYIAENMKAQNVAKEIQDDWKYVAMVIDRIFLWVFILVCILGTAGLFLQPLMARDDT
Neuronal acetylcholine receptor; alpha3/beta4, sequence (P12392 whole entry): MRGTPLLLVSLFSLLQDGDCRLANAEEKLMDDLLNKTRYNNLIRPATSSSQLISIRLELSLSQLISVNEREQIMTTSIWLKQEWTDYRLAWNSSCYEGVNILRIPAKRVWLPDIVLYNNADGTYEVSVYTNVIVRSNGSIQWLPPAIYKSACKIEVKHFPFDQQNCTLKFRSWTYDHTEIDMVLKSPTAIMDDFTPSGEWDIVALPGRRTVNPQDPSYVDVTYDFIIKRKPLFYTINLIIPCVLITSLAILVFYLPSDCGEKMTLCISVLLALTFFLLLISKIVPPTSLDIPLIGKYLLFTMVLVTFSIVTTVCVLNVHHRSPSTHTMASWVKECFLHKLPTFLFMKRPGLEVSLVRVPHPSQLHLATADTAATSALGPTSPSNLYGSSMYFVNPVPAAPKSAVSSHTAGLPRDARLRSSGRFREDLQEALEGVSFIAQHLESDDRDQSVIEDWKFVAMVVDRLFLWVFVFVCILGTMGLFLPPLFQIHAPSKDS

Rattus norvegicus = species on record: Rattus norvegicus; test: Selectivity ratio of Ki for rat alpha3beta4 nAChR to Ki for rat alpha4beta2 nAChR
Method in brief: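 Selectivity was calculated from [3H]epibatidine-binding Ki values as (Ki α3β4 − Ki α4β2)/Ki α4β2.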

HEK293 = test: Selectivity ratio for rat alpha3beta4 nAChR transfected in HEK293 cells to rat alpha4beta2 nAChR transfected in HEK293 cells; assay type: cell-based

T1 sequence (P09483 whole entry): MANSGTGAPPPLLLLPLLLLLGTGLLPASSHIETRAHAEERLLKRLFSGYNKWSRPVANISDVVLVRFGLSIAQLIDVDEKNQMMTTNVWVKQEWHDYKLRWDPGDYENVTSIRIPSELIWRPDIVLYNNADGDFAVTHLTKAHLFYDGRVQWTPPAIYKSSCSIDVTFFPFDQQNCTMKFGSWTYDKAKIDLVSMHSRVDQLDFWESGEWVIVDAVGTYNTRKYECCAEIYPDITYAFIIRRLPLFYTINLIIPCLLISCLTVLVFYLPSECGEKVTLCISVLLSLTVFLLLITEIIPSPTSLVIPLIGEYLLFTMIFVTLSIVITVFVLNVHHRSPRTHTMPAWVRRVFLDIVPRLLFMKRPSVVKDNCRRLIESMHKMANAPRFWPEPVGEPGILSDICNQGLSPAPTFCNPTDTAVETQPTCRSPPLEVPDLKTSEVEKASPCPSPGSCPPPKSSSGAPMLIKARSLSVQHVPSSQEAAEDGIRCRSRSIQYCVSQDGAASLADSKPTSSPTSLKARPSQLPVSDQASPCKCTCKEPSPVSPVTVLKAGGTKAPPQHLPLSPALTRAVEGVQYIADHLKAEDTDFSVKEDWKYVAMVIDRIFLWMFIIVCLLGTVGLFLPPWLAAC
T1 sequence (P12390 whole entry): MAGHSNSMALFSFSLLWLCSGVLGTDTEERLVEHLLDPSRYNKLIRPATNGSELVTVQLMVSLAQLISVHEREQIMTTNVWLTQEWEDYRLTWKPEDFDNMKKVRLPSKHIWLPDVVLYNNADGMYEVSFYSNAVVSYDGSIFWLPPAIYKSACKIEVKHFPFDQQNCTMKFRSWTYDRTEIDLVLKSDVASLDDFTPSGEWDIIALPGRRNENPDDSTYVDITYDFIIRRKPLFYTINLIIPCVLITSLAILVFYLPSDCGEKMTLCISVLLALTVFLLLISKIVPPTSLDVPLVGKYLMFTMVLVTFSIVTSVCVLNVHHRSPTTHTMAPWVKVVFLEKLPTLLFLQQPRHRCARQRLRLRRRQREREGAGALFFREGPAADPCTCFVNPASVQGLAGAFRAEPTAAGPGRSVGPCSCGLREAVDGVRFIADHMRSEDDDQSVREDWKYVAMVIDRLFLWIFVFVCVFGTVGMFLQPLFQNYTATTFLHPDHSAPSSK

| SMILES | IC50 [1] [µM] | Ki [2] [µM] | Ki [3] [µM] | Ratio Ki (Rattus norvegicus) | Selectivity ratio (HEK293) |
| --- | --- | --- | --- | --- | --- |
| CC(C)(C)C1CCC(CN2C(=N)N(CCCC[C@H]3CN=C(N)N3CCc3cccc(F)c3)C[C@H]2CC2CCCCC2)CC1 (some centres undefined) | 5.32 | 3.73 | 88.9 |  |  |
| N=C1N(CCCC[C@H]2CN=C(N)N2CCc2cccc(F)c2)C[C@@H](CC2CCCCC2)N1CCc1cccc(Br)c1 |  | 3.5 | 20.1 |  |  |
| CC(C)(C)C1CCC(CN2C(=N)N(CCCC[C@@H]3CNC(=N)N3CCc3cccnc3)C[C@H]2CC2CCCCC2)CC1 (some centres undefined) | 1.69 | 0.257 | 33.4 | 130 |  |
| CC(C)CCCN1C(N)=NC[C@@H]1CCCCN1C[C@@H](CC2CCCCC2)N(CC2CCC(C(C)(C)C)CC2)C1=N (some centres undefined) |  | 3.5 | 78.4 |  |  |
| CCCCCCCN1C(=N)NC[C@@H]1CCCCN1C[C@@H](Cc2ccccc2)N(CC2CCC(C(C)(C)C)CC2)C1=N (some centres undefined) |  |  |  |  | 19.3 |
| CCCCCCCN1C(N)=NC[C@@H]1CCCCN1C[C@@H](CC2CCCCC2)N(CC2CCC(C(C)(C)C)CC2)C1=N (some centres undefined) |  | 3.9 | 55.1 |  |  |
| N=C1NC[C@H](CCCCN2C[C@H](Cc3ccc4ccccc4c3)N(CCc3ccc(Br)cc3)C2=N)N1CCc1ccc(Cl)c(Cl)c1 |  |  |  |  | -0.1 |
| CC(C)CCCN1C(=N)NC[C@@H]1CCCCN1C[C@@H](Cc2ccccc2)N(CC2CCC(C(C)(C)C)CC2)C1=N (some centres undefined) |  |  |  |  | 28.5 |
| N=C1N(CCCC[C@H]2CN=C(N)N2CCc2ccc(Cl)c(Cl)c2)C[C@@H](Cc2ccc3ccccc3c2)N1CCc1ccc(Br)cc1 |  | 2.5 | 4 |  |  |
| CC(C)(C)C1CCC(CN2C(=N)N(CCCC[C@H]3CNC(=N)N3CCc3cccc(F)c3)C[C@H]2Cc2ccccc2)CC1 (some centres undefined) | 26.3 | 1.59 | 61.7 | 39 | 19 |
| CC(C)(C)C1CCC(CN2C(=N)N(CCCC[C@@H]3CNC(=N)N3CCc3cccnc3)C[C@H]2Cc2ccccc2)CC1 (some centres undefined) | 3.02 | 0.307 | 63.3 | 206 |  |
| CC(C)(C)C1CCC(CN2CCN(CCCC[C@H]3CNC(=N)N3CCc3cccnc3)C2=N)CC1 (some centres undefined) |  |  |  | 64 |  |
| CO[C@H]1CC=C2CCN3CCC4=C(CC(=O)OC4)[C@]23C1 | 0.624 | 0.485 | > 10 |  |  |
| CC(C)CCCN1C(=N)NC[C@@H]1CCCCN1C[C@@H](CC2CCCCC2)N(CCc2cccc(Br)c2)C1=N |  |  |  |  | 10.2 |
| N=C1NC[C@H](CCCCN2C[C@@H](Cc3ccc4ccccc4c3)N(CCc3cccc(Br)c3)C2=N)N1CCc1ccc(Cl)c(Cl)c1 |  |  |  |  | 0.6 |
| N=C1NC[C@H](CCCCN2C[C@@H](Cc3ccc4ccccc4c3)N(CCc3ccc(Cl)c(Cl)c3)C2=N)N1CCc1ccc(Cl)c(Cl)c1 |  |  |  |  | 6.3 |
| CC(C)(C)C1CCC(CN2C(=N)N(CCCC[C@H]3CN=C(N)N3CCc3cccnc3)C[C@@H]2Cc2ccccc2)CC1 (some centres undefined) | 1.47 | 0.323 | 23.8 |  |  |
| N=C1N(CCCC[C@H]2CN=C(N)N2CCc2ccc(Cl)c(Cl)c2)C[C@H](Cc2ccc3ccccc3c2)N1CCc1cccc(Br)c1 |  | 43.4 | 76 |  |  |
| CC(C)(C)C1CCC(CN2C(=N)N(CCCC[C@H]3CNC(=N)N3CCc3cccnc3)C[C@@H]2Cc2ccccc2)CC1 (some centres undefined) |  |  |  | 74 |  |
| CC(C)(C)C1CCC(CN2C(=N)N(CCCC[C@H]3CN=C(N)N3CCc3cccnc3)C[C@@H]2CC2CCCCC2)CC1 (some centres undefined) | 3.4 | 0.611 | 78.1 |  |  |
| CC(C)(C)C1CCC(CN2C(=N)N(CCCC[C@H]3CN=C(N)N3CCc3cccnc3)C[C@H]2CC2CCCCC2)CC1 (some centres undefined) | 2.83 | 0.34 | 59.7 |  |  |
| N=C1N(CCCC[C@H]2CN=C(N)N2CCc2ccc(Cl)c(Cl)c2)C[C@@H](Cc2ccc3ccccc3c2)N1CCc1cccc(Br)c1 |  | 1.9 | 3 |  |  |
| N=C1NC[C@H](CCCCN2C[C@@H](Cc3ccc4ccccc4c3)N(CCc3ccc(Br)cc3)C2=N)N1CCc1ccc(Cl)c(Cl)c1 |  |  |  |  | 0.6 |
